# Reference: ChEMBL document CHEMBL1154792, “chi-Conopeptide pharmacophore development: toward a novel class of norepinephrine transporter inhibitor (Xen2174) for pain” (J Med Chem, 2009)
# Species on record: Rattus norvegicus
# Test: Toxicity in CCI rat pain model assessed as side effects
# Format: organism-based
# Conditions: in vivo
# In short: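 Rats with unilateral sciatic chronic constriction injury received a single intrathecal bolus via an implanted cannula 14 days after surgery, with morphine and vehicle as comparators. Compound-related behavioural observations were recorded alongside von Frey paw-withdrawal testing. Three animals per analogue.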
smiles,measurement,value
CC(C)C[C@@H]1NC(=O)[C@H](CCCCN)NC(=O)[C@H](Cc2ccc(O)cc2)NC(=O)CNC(=O)[C@@H]2CSSC[C@H](NC1=O)C(=O)N[C@@H](Cc1cnc[nH]1)C(=O)N1CC[C@H](O)[C@H]1C(=O)N[C@H](C(=O)O)CSSC[C@H](NC(=O)[C@@H](NC(=O)CNC(=O)[C@@H](N)CC(N)=O)C(C)C)C(=O)N2,Activity,Toxic
